According to ChEMBL document CHEMBL1165950, “Design and synthesis of new potent anticancer pyrazoles with high FLT3 kinase inhibitory selectivity” (Bioorg Med Chem, 2010):

Tests used:
Format in all cases: functional
[1] = tested on: DU-145; assay: Cytotoxicity against human DU145 cells assessed as cell growth at 0.001 uM after 48 hrs by sulforhodamine B assay; details: DU-145, 48 h, read-out: Activity
[2] = tested on: CAKI-1; assay: Cytotoxicity against human Caki1 cells assessed as cell growth at 100 nM after 48 hrs by sulforhodamine B assay; details: CAKI-1, 48 h, read-out: Activity
[3] = tested on: T47D; assay: Cytotoxicity against human T47D cells assessed as cell growth at 100 nM after 48 hrs by sulforhodamine B assay; details: read-out: Activity
[4] = tested on: MOLT-4; assay: Cytotoxicity against human MOLT4 cells assessed as cell growth at 1 uM after 48 hrs by sulforhodamine B assay; details: MOLT-4, 48 h, read-out: Activity
[5] = tested on: EKVX; assay: Cytotoxicity against human EKVX cells assessed as cell growth at 1 uM after 48 hrs by sulforhodamine B assay; details: read-out: Activity
[6] = tested on: 786-0; assay: Cytotoxicity against human 786-0 cells assessed as cell growth at 10 uM; details: read-out: Activity
Outline: (§1)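 Single-dose NCI-60 screen at 10 µM. Cells were grown in RPMI 1640 with 5% FBS and 2 mM L-glutamine, then treated for 48 h at 37 °C. Protein was measured by SRB staining with absorbance at 515 nm. Percentage growth was recorded, and inhibition percentage was calculated as 100 minus growth percentage.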

[7] = Cytotoxicity against human Hs 578T cells assessed as cell growth at 10 uM; details: read-out: Activity; outline: as §1
[8] = tested on: T47D; assay: Cytotoxicity against human T47D cells assessed as cell growth at 10 uM; details: read-out: Activity
Outline: (§2)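 NCI-60 screen: cells grown in RPMI 1640 with 5% FBS and 2 mM L-glutamine, plated at 5000–40,000 cells/well according to doubling time, and preincubated 24 h at 37 °C, 5% CO2. The single 10 µM dose (DMSO stock) was added, then incubated 48 h. Cells were TCA-fixed and stained with 0.4% SRB, read at 515 nm, and growth % calculated against time-zero and control plates.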

[9] = tested on: MOLT-4; assay: Cytotoxicity against human MOLT4 cells assessed as cell growth at 0.001 uM after 48 hrs by sulforhodamine B assay; details: MOLT-4, 48 h, read-out: Activity
[10] = tested on: COLO 205; assay: Cytotoxicity against human COLO205 cells assessed as cell growth at 1 uM after 48 hrs by sulforhodamine B assay; details: COLO 205, 48 h, read-out: Activity
Outline: (§3)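 NCI-60 five-dose screen. Cells were grown in RPMI 1640 with 5% FBS and 2 mM L-glutamine, plated at 5000–40,000 cells/well and preincubated for 24 h. Time-zero plates were TCA-fixed. DMSO-solubilized drug was added at five concentrations (10-fold or ½-log serial dilutions) for 48 h at 37 °C, 5% CO2. Cells were TCA-fixed, stained with 0.4% SRB and read at 515 nm. Percent growth used time-zero, control and test absorbances.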

[11] = tested on: HT-29; assay: Cytotoxicity against human HT-29 cells assessed as cell growth at 1 uM after 48 hrs by sulforhodamine B assay; details: HT-29, 48 h, read-out: Activity
[12] = tested on: SW-620; assay: Cytotoxicity against human SW620 cells assessed as cell growth at 1 uM after 48 hrs by sulforhodamine B assay; details: SW-620, 48 h, read-out: Activity
[13] = tested on: U-251; assay: Cytotoxicity against human U251 cells assessed as cell growth at 1 uM after 48 hrs by sulforhodamine B assay; details: U-251, 48 h, read-out: Activity
[14] = tested on: M14; assay: Cytotoxicity against human M14 cells assessed as cell growth at 0.01 uM after 48 hrs by sulforhodamine B assay; details: M14, 48 h, read-out: Activity
[15] = tested on: OVCAR-4; assay: Cytotoxicity against human OVCAR4 cells assessed as cell growth at 0.01 uM after 48 hrs by sulforhodamine B assay; details: OVCAR-4, 48 h, read-out: Activity
[16] = tested on: TK-10; assay: Cytotoxicity against human TK10 cells assessed as cell growth at 0.01 uM after 48 hrs by sulforhodamine B assay; details: TK-10, 48 h, read-out: Activity
[17] = tested on: NCI-H23; assay: Cytotoxicity against human NCI-H23 cells assessed as cell growth at 0.001 uM after 48 hrs by sulforhodamine B assay; details: NCI-H23, 48 h, read-out: Activity
[18] = tested on: HCT-15; assay: Cytotoxicity against human HCT15 cells assessed as cell growth at 0.001 uM after 48 hrs by sulforhodamine B assay; details: HCT-15, 48 h, read-out: Activity
[19] = tested on: OVCAR-8; assay: Cytotoxicity against human OVCAR8 cells assessed as cell growth at 0.001 uM after 48 hrs by sulforhodamine B assay; details: OVCAR-8, 48 h, read-out: Activity
[20] = tested on: PC-3; assay: Cytotoxicity against human PC3 cells assessed as cell growth at 0.001 uM after 48 hrs by sulforhodamine B assay; details: PC-3, 48 h, read-out: Activity
[21] = tested on: HCT-116; assay: Growth inhibition of human HCT116 cells after 48 hrs by sulforhodamine B assay; details: HCT-116, 48 h; for CC50: read-out: LC50 (the source's name)
Outline: (§4)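 NCI 60-cell screen, five-dose mode. Cells grown in RPMI 1640 with 5% FBS and 2 mM L-glutamine and plated at 5000-40,000 cells/well according to doubling time. After 24 h preincubation, a Tz plate was TCA-fixed. Five concentrations (10-fold or 1/2 log dilutions) were applied for 48 h at 37 °C. SRB staining read at 515 nm. IC50 taken from [(Ti-Tz)/(C-Tz)]×100 = 50.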

[22] = tested on: SF-539; assay: Growth inhibition of human SF539 cells after 48 hrs by sulforhodamine B assay; details: SF-539, 48 h; for CC50: read-out: LC50 (the source's name); outline: as §4
[23] = tested on: OVCAR-3; assay: Growth inhibition of human OVCAR-3 cells after 48 hrs by sulforhodamine B assay; details: OVCAR-3, 48 h; for CC50: read-out: LC50 (the source's name); outline: as §4
[24] = Cytotoxicity against human Hs 578T cells assessed as cell growth at 0.01 uM after 48 hrs by sulforhodamine B assay; details: read-out: Activity
[25] = tested on: CCRF-CEM; assay: Cytotoxicity against human CCRF-CEM cells assessed as cell growth at 100 nM after 48 hrs by sulforhodamine B assay; details: read-out: Activity; outline: as §3
[26] = tested on: EKVX; assay: Cytotoxicity against human EKVX cells assessed as cell growth at 100 nM after 48 hrs by sulforhodamine B assay; details: read-out: Activity
[27] = tested on: ACHN; assay: Growth inhibition of human ACHN cells after 48 hrs by sulforhodamine B assay
Outline: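 NCI five-dose SRB assay in RPMI 1640 with 5% FBS and 2 mM L-glutamine. Cells were preincubated 24 h, then exposed 48 h at 37 °C to five concentrations (10-fold or half-log serial dilutions from DMSO stocks). TCA fixation, SRB staining, and absorbance at 515 nm followed. IC50 was taken where [(Ti−Tz)/(C−Tz)]×100 = 50, with Tz as time-zero cell density.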

[28] = tested on: SR; assay: Cytotoxicity against human SR cells assessed as cell growth at 10 uM; details: read-out: Activity; outline: as §2
[29] = tested on: A498; assay: Cytotoxicity against human A498 cells assessed as cell growth at 1 uM after 48 hrs by sulforhodamine B assay; details: A498, 48 h, read-out: Activity; outline: as §3
[30] = tested on: HT-29; assay: Cytotoxicity against human HT-29 cells assessed as cell growth at 10 uM; details: read-out: Activity; outline: as §1

SMILES	growth at 0.001 µM [1] [%]	growth at 0.1 µM [2] [%]	growth at 0.1 µM [3] [%]	growth at 1 µM [4] [%]	growth at 1 µM [5] [%]	growth at 10 µM [6] [%]	growth at 10 µM [7] [%]	growth at 10 µM [8] [%]	growth at 0.001 µM [9] [%]	growth at 1 µM [10] [%]	growth at 1 µM [11] [%]	growth at 1 µM [12] [%]	growth at 1 µM [13] [%]	growth at 0.01 µM [14] [%]	growth at 0.01 µM [15] [%]	growth at 0.01 µM [16] [%]	growth at 0.001 µM [17] [%]	growth at 0.001 µM [18] [%]	growth at 0.001 µM [19] [%]	growth at 0.001 µM [20] [%]	other results
COc1cc(C)cc(-c2c(-c3ccnc(-c4ccc(C(C)=O)cc4)c3)cnn2CC#N)c1	109	86	87	7	37	67.2	88.5	45.6	102	-78	7	12	4	86	101	100	94	94	103	101	GI50 [21]: 1.7 µM; TGI [21]: 5.4 µM; CC50 [21]: > 100 µM; GI50 [22]: 2.02 µM; TGI [22]: 4.66 µM; CC50 [22]: > 100 µM; GI50 [23]: 2.61 µM; TGI [23]: 8.05 µM; CC50 [23]: > 100 µM; growth at 0.01 µM [24]: 98%; growth at 0.1 µM [25]: 84%; growth at 0.1 µM [26]: 91%; GI50 [27]: 3.76 µM; LC50 (concentration giving 50% net cell kill) [27]: > 100 µM; TGI [27]: > 100 µM; growth at 10 µM [28]: 25%; growth at 1 µM [29]: 17%; growth at 10 µM [30]: 15.2%
Cc1cc(O)cc(-c2nn(CC#N)cc2-c2ccnc(-c3ccc(N(C)C)cc3)c2)c1	103	85	82	11	29	26.2	47.7	17.7	100	-59	24	10	8	92	108	107	94	86	100	105	GI50 [21]: 2.71 µM; TGI [21]: 10.4 µM; CC50 [21]: 41.9 µM; GI50 [22]: 2.12 µM; TGI [22]: 5.33 µM; CC50 [22]: 27.3 µM; GI50 [23]: 1.91 µM; TGI [23]: 4.78 µM; CC50 [23]: 21.2 µM; growth at 0.01 µM [24]: 95%; growth at 0.1 µM [25]: 96%; growth at 0.1 µM [26]: 81%; GI50 [27]: 3.73 µM; LC50 (concentration giving 50% net cell kill) [27]: > 100 µM; TGI [27]: 23.7 µM; growth at 10 µM [28]: 20.5%; growth at 1 µM [29]: 5%; growth at 10 µM [30]: 20.5%
COc1cc(C)cc(-c2nn(CC#N)cc2-c2ccnc(-c3ccc(N(C)C)cc3)c2)c1	103	14	24	13	28	5.8	31.6	39	102	-74	-29	19	-5	93	98	119	93	99	97	97	GI50 [21]: 0.353 µM; TGI [21]: 1.64 µM; CC50 [21]: > 100 µM; GI50 [22]: 0.259 µM; TGI [22]: 0.596 µM; CC50 [22]: > 100 µM; GI50 [23]: 0.204 µM; TGI [23]: 0.448 µM; growth at 0.01 µM [24]: 100%; growth at 0.1 µM [25]: 24%; growth at 0.1 µM [26]: 43%; GI50 [27]: 0.499 µM; LC50 (concentration giving 50% net cell kill) [27]: > 100 µM; TGI [27]: 12.4 µM; growth at 10 µM [28]: 9.06%; growth at 1 µM [29]: -26%; growth at 10 µM [30]: -7.04%
